Each structure is given as a SMILES string. Converted amounts (≈) assume the structure as drawn.

From ChEMBL document CHEMBL4342512, “Discovery of [1,2,4]Triazolo[1,5-a]pyridine Derivatives as Potent and Orally Bioavailable RORγt Inverse Agonists” (ACS Med Chem Lett, 2020) come the findings set out here.

Series [1] can be described thus: Metabolic stability in human liver microsomes assessed as intrinsic clearance. In kind it is ADME, Microsome.
Series [2] in a line: Metabolic stability in mouse liver microsomes assessed as intrinsic clearance. In kind it is ADME, Microsome.
Series [3] in a line: Protein binding in human plasma. In kind it is ADME, cell-free. The note with it: read-out: PPB (converted). In outline: (§1)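 Plasma protein binding was determined in human or mouse plasma.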
Series [4] is described as follows: Protein binding in mouse plasma. Particulars: read-out: PPB (converted). In kind it is ADME, cell-free. An outline of the steps: as §1
Series [5] is described as follows: Solubility of compound in aqueous medium at pH 6.8. The class given is physicochemical. An outline of the steps: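 Solubility was measured in the second fluid of the Japanese Pharmacopoeia Disintegration Test (pH 6.8).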
A short description of series [6]: Apparent permeability across apical to basolateral side in human Caco2 cells. In kind it is ADME, cell-based. Particulars: Caco-2. An outline of the steps:
(§2)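 Bidirectional permeability was measured in the apical-to-basolateral and basolateral-to-apical directions.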

A short description of series [7]: Apparent permeability across basolateral to apical side in human Caco2 cells. In kind it is ADME, cell-based. Particulars: Caco-2. An outline of the steps:
as §2

Series [8] in a line: Bioavailability in mouse at 2 umol/kg, po and 1 umol/kg, iv administered using cassette dosing. The class given is ADME, organism-based. Particulars: in vivo. An outline of the steps: (§3)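 Mouse PK by cassette dosing. The combined compounds were given orally at 2 μmol/kg and intravenously at 1 μmol/kg. PK parameters were derived from the plasma profiles.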
Series [9] is described as follows: AUC in mouse at 2 umol/kg, po administered using cassette dosing. The class given is ADME, organism-based. The note with it: in vivo. An outline of the steps:
as §3

Series [10] in a line: Clearance in mouse at 2 umol/kg, po and 1 umol/kg, iv administered using cassette dosing. The class given is ADME, organism-based. The note with it: in vivo. In outline:
as §3

A short description of series [11]: Unbound clearance in mouse at 2 umol/kg, po and 1 umol/kg, iv administered using cassette dosing. The class given is ADME, organism-based. The note with it: in vivo. An outline of the steps: as §3
The nature of series [12]: Volume of distribution at steady state in mouse at 2 umol/kg, po and 1 umol/kg, iv administered using cassette dosing. The class given is ADME, organism-based. Particulars: in vivo, read-out: Vdss. An outline of the steps:
as §3

Series [13] is described as follows: Half life in mouse at 2 umol/kg, po administered using cassette dosing. The class given is ADME, organism-based. The note with it: in vivo. An outline of the steps:
as §3

The nature of series [14]: Half life in mouse at 1 umol/kg, iv administered using cassette dosing. In kind it is ADME, organism-based. The note with it: in vivo. An outline of the steps: as §3
Series [15] in a line: Drug metabolism in human hepatocytes assessed as central triazolo-pyridine core derived metabolic soft spot formation by mass spectrometry. The class given is ADME, cell-based, Hepatocyte.
Series [16] in a line: Drug metabolism in human hepatocytes assessed as cyclopentyl derived oxidative adduct formation by mass spectrometry. The class given is ADME, cell-based, Hepatocyte.

As to `Cc1ccc(C(=O)Nc2cc(F)cc(CN3CCN(C(=O)C4CCCC4)[C@@H](C)C3)c2C)cn1`, the CLH stood at 88 µL/min/mg in series [1] and 110 µL/min/mg in [2]. Besides, the fraction unbound in series [3] was 0.003; in series [4] it was 0.043. In addition, in series [5], the solubility (usually the dissolved amount per volume that the medium holds) was found to be 71 µM (≈ 32.1 µg/mL). In series [6], the apparent permeability from apical to basolateral (Papp A→B) (in general, how fast a substance crosses the layer from the apical side) came to 40 ×10⁻⁶ cm/s. For the same molecule, in series [7], the Papp B→A (as a rule, how fast a substance crosses the layer from the basolateral side) came out at 55 ×10⁻⁶ cm/s. Besides, the bioavailability in [8] was 48%. Moreover, the exposure (AUC) (usually the area under the concentration-time curve, a measure of exposure) in series [9] amounted to 0.49 µM·h. Also, the clearance in series [10] was 33.3 mL/min/kg. The molecule further showed a CL free in [11] of 767 mL/min/kg. Moreover, the Vd in [12] was 1.6 L/kg. The half-life in series [13] and in [14] was 0.7 h throughout.

`Cc1ccc(C(=O)Nc2cn3ncnc3c(CN3CCN(C(=O)C4CCC(F)(F)C4)[C@@H](C)C3)c2C)cn1` (stereo partly specified): in series [1], the CLH is less than 10 µL/min/mg.

With `Cc1ccc(C(=O)Nc2cn3ncnc3c(CN3CCN(C(=O)c4ccccc4)[C@@H](C)C3)c2C)cn1`, the CLH in series [1] turned out to be 21 µL/min/mg.

Turning to `Cc1ccc(C(=O)Nc2cn3ncnc3c(CN3CCN(C(=O)C(C)C)[C@@H](C)C3)c2C)cn1`, the CLH in series [1] worked out at 240 µL/min/mg.

On to `Cc1ccc(C(=O)Nc2cn3ncnc3c(O[C@H]3CCN(C(=O)CC(C(F)(F)F)C(F)(F)F)[C@@H](C)C3)c2C)cn1`, for which the CLH in [1] amounted to 10 µL/min/mg; in [2], 30 µL/min/mg. In addition, the values for the fraction unbound in series [3] and in series [4] were 0.082 and 0.135, respectively. Also, the solubility in series [5] was determined as 170 µM (≈ 97.3 µg/mL). Further, in [6], the Papp A→B was 31 ×10⁻⁶ cm/s. In [7], the Papp B→A stood at 51 ×10⁻⁶ cm/s. The bioavailability in [8] was 120%. Besides, the AUC in [9] is 15 µM·h. Besides, the clearance in series [10] was 2.5 mL/min/kg. The CL free in [11] was 18.3 mL/min/kg. The Vd in series [12] is 0.8 L/kg. In addition, the half-life (as a rule, how long it takes for the measured level to halve) in [13] was 3.6 h; in [14], 3.9 h.

As to `Cc1ccc(C(=O)Nc2cn3ncnc3c(CN3CCN(C(=O)C4CCOCC4)[C@@H](C)C3)c2C)cn1`, in series [1], the CLH was less than 10 µL/min/mg.

For the molecule `Cc1ccc(C(=O)Nc2cn3ncnc3c(CN3CCN(C(=O)CCC(F)(F)F)[C@@H](C)C3)c2C)cn1`, the CLH in [1] was less than 10 µL/min/mg.

With `Cc1ccc(C(=O)Nc2cn3ncnc3c(O[C@@H]3CCN(C(=O)CC(C(F)(F)F)C(F)(F)F)[C@@H](C)C3)c2C)cn1`, in [1], the CLH was determined as 28 µL/min/mg.

Turning to `Cc1ccc(C(=O)Nc2cn3ncnc3c(CN3CCN(C(=O)CC(C)C)[C@@H](C)C3)c2C)cn1`, the CLH in series [1] is 20 µL/min/mg.

For the molecule `Cc1ccc(C(=O)Nc2cc3nncn3c(CN3CCN(C(=O)C4CCCC4)[C@@H](C)C3)c2C)cn1`, the CLH in series [1] stood at 59 µL/min/mg.

`Cc1ccc(C(=O)Nc2cn3ncnc3c(CN3CCN(C(=O)CC(C(F)(F)F)C(F)(F)F)[C@@H](C)C3)c2C)cn1`: the CLH in series [1] and in [2] was less than 10 µL/min/mg throughout. Moreover, the figures for the fraction unbound in [3] and in series [4] were 0.139 and 0.233, respectively. The same molecule had a solubility in [5] of 200 µM (≈ 114 µg/mL). In [6], the Papp A→B worked out at 9.6 ×10⁻⁶ cm/s. Further, in series [7], the Papp B→A amounted to 36 ×10⁻⁶ cm/s. In addition, in series [8], the bioavailability was determined as 110%. In series [9], this molecule had an AUC of 2.3 µM·h. Besides, in series [10], the clearance is 18.3 mL/min/kg. This molecule also came in with a CL free in series [11] of 75 mL/min/kg. The Vd in series [12] stood at 1.1 L/kg. Moreover, the half-life was 1.1 h in series [13] and 1 h in series [14].

Regarding `Cc1ccc(C(=O)Nc2cn3ncnc3c(CN3CCN(C(=O)C4CCCC4)[C@@H](C)C3)c2C)cn1`, the CLH in series [1] was found to be 32 µL/min/mg; in series [2], 11 µL/min/mg. Moreover, the results for the fraction unbound in series [3] and in [4] were 0.227 and 0.212, respectively. In addition, the concentration in solution in [5] (solubility) came to 190 µM (≈ 90.4 µg/mL). Also, the Papp A→B in [6] stood at 2.5 ×10⁻⁶ cm/s. The Papp B→A in series [7] stood at 46 ×10⁻⁶ cm/s. Besides, the bioavailability in [8] came to 47%. Also, in series [9], the exposure (AUC) amounted to 0.84 µM·h. For the same molecule, the clearance in series [10] is 18.3 mL/min/kg. In series [11], this molecule gave a CL free of 88.3 mL/min/kg. The Vd in series [12] was determined as 0.77 L/kg. For the same molecule, the half-life in [13] is 1.2 h; in [14], 1.4 h. Further, the Drug metabolism result in [15] was “Metabolite_Notdetected”; in series [16] it was “Metabolite_Detected”.
